# Article PMC4720140 (Journal of medicinal chemistry, 2015)
# Entries after “also recorded” stand apart in the source; their conditions may differ.
# Key:
# [1] = system: Akt and PHLPP1 membrane localization in LNCaP cells; assay: Immunocytochemistry of cellular distribution of Akt and PHLPP1 in LNCaP cells; assay type: cell-based; settings: serum-free medium, 24 h
# [2] = system: ILK distribution in LNCaP cells; assay: Immunocytochemistry of cellular distribution of ILK in LNCaP cells; assay type: cell-based; settings: serum-free medium, 24 h
# How it was run: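 LNCaP cells seeded on poly-L-lysine-coated surfaces at 12000 cells/cm² for 24 h, then exposed to test compound in serum-free RPMI 1640 for 24 h. Fixed in 4% formaldehyde for 20 min, permeabilised with 0.1% Triton X-100 for 15 min at room temperature, blocked in 1% FBS for 1 h. Endogenous ILK stained with antibody (1:300) overnight, then Alexa Fluor-conjugated secondary (1:500) for 2 h. Nuclei stained with DAPI; imaged by confocal microscopy.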
# PH domain of ILK = target: T1, PH domain of ILK (Homo sapiens, UniProt Q13418); assay: SPR binding to the ILK PH domain
# T1 sequence (Q13418 180-212 limits assumed): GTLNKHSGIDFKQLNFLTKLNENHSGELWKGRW
# How it was run: (§1)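 Surface plasmon resonance: GST-tagged PH-domain fusion protein amine-coupled to a CM5 chip at 17000 response units. Test compound injected at 1–20 µM at a flow rate of 30 µL/min. DMSO at 1% (v/v) or less in samples and running buffer.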
# [3] = system: subcutaneous PC-3 xenograft tumors; assay: PC-3 xenograft tumor growth in nude mice; assay type: in vivo, athymic nude mice; settings: versus vehicle
# PH domain of PHLPP1 = target: T2, PH domain of PHLPP1 (Homo sapiens, UniProt O60346); assay: SPR binding to the PHLPP1 PH domain
# T2 sequence (O60346 536-636 limits assumed): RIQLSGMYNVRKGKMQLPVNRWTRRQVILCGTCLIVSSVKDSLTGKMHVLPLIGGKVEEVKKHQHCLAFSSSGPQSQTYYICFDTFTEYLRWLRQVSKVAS
# How it was run: as §1
# [4] = system: phosphorylation of Ser473-Akt, MDM2 and IKK in PC-3 xenograft tumors; assay: Western blot of Akt signaling markers in PC-3 tumor lysates; assay type: in vivo, athymic nude mice; settings: after 21 days
# [5] = system: phosphorylation of Akt (Ser473), MDM2 and IKK in LNCaP cells; assay: Western blot of Akt signaling in LNCaP cells; assay type: cell-based; settings: different concentrations, 24 h
# How it was run: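 Lines kept in RPMI 1640 with 10% FBS at 37 °C, 5% CO₂. LNCaP were seeded on poly-L-lysine-coated flasks (12000 cells/cm²) for 24 h, then dosed in serum-free RPMI. Cells got test compound for 24 h, then were scraped and lysed in 1% SDS/Tris pH 8 buffer with protease inhibitors. Lysates were spun at 14000g and BCA-normalized, then run on SDS-PAGE/nitrocellulose, probed with primary antibody (1:1000, overnight, 4 °C) and HRP secondary, and detected by ECL.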
# PH domain of PDK1 = target: T3, PH domain of PDK1 (Homo sapiens, UniProt O15530); assay: SPR binding to the PDK1 PH domain
# T3 sequence (O15530 459-550 limits assumed): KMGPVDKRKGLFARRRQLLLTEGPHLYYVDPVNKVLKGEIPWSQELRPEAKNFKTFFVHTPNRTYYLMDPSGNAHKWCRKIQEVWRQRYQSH
# How it was run: as §1
# [6] = system: phosphorylation of Akt (Ser473), MDM2 and IKK in PC-3 cells; assay: Western blot of Akt signaling in PC-3 cells; assay type: cell-based; settings: different concentrations, 24 h
# PC-3 cells = assay: MTT cell viability assay in PC-3 cells; assay type: cell-based; settings: 24 h exposure in serum-free medium
# How it was run: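 PC-3 cells plated uncoated at 5000 cells/well in 10% FBS. After 24 h, exposed to test compound in serum-free medium for 24 h. MTT added (0.5 mg/mL final) for 2 h, then medium replaced with DMSO and absorbance read at 595 nm. Viability expressed as % of vehicle-treated control; n = 6, means ± SD.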
# [7] = system: membrane translocation of Akt and PHLPP1 in LNCaP cells; assay: Western blot of membrane versus cytoplasmic fractions of LNCaP cells; assay type: cell-based; settings: 24 h
# [8] = ip injection 50 mg/kg once daily for 21 days
# [9] = oral gavage 100 mg/kg once daily
Structure (SMILES),Localization of Akt and PHLPP1 to the plasma membrane ([1]; 10 µM),"Suppression of PC-3 xenograft tumor growth [3, 8]","Phosphorylation levels of Akt, MDM2 and IKK in tumor lysates [4, 9]",Phosphorylation level of Akt (Ser473) and/or MDM2 and IKK [5],Phosphorylation level of Akt (Ser473) and/or MDM2 and IKK [6],Localization of Akt and PHLPP1 to the plasma membrane ([1]; 5 µM),further results
"Cc1c(O)cc2c(c1C)O[C@@](C)(CCCC(C)C)CC2 [Compound 3, (S)-2,7,8-trimethyl-2-(4-methylpentyl)chroman-6-ol]",facilitated the localization of Akt and PHLPP1 to the plasma membrane,significantly suppressed PC-3 xenograft tumor growth,unable to affect any of these signaling markers,dose-dependently reduced the phosphorylation level of Akt and/or MDM2 and IKK,dose-dependently reduced the phosphorylation level of Akt and/or MDM2 and IKK,,"Cellular distribution of ILK ([2]; 10 µM): Lack of effect; Kd (PH domain of ILK): 8.7 ± 3.6 µM; Suppression of PC-3 xenograft tumor growth ([3]; oral gavage 100 mg/kg once daily for 21 days, 100 mg/kg): not apparent; also recorded: no in vivo tumor-suppressive activity; Kd (PH domain of PHLPP1): 0.69 ± 0.36 µM; Kd (PH domain of PDK1): 10.2 ± 1.2 µM"
COc1cc2c(c(C)c1C)OC(C)(CCCC(C)C)CC2 (centres unmarked) [Compound 5],,,,,,,Antiproliferative effect (IC50) in PC-3 cells (PC-3 cells): remained inactive
Cc1c(S(N)(=O)=O)cc2c(c1C)OC(C)(CCCC(C)C)CC2 (centres unmarked) [Compound 20],,equipotent in suppressing PC-3 tumor growth irrespective of the route of administration,"parallel decreases in the phosphorylation levels of Akt, MDM2, and IKK",dose-dependently reduced the phosphorylation level of Akt and/or MDM2 and IKK,dose-dependently reduced the phosphorylation level of Akt and/or MDM2 and IKK,facilitated the localization of Akt and PHLPP1 to the plasma membrane,"Cellular distribution of ILK ([2]; 5 µM): Lack of effect; also recorded: no apparent changes in the distribution of ILK; Suppression of PC-3 xenograft tumor growth ([3]; oral gavage 100 mg/kg once daily for 21 days): equipotent in suppressing PC-3 tumor growth irrespective of the route of administration; Membrane translocation of Akt and PHLPP1 (membrane versus cytoplasmic fractions) [7]: higher potency than 3 in facilitating the membrane translocation; Phosphorylation levels of Akt, MDM2 and IKK in tumor lysates ([4]; ip injection 50 mg/kg once daily): parallel decreases in the phosphorylation levels of Akt, MDM2, and IKK"
CC(C)CCCC1(C)CCc2cc(S(N)(=O)=O)cc(F)c2O1 (centres unmarked) [Compound 21],no change in the cellular distribution of Akt or PHLPP1,,,failed to elicit Ser473-Akt dephosphorylation,failed to elicit Ser473-Akt dephosphorylation,,
CC(C)CCCC1(C)CCc2cc(S(N)(=O)=O)cc(Br)c2O1 (centres unmarked) [Compound 22],,,,dose-dependently reduced the phosphorylation level of Akt and/or MDM2 and IKK,dose-dependently reduced the phosphorylation level of Akt and/or MDM2 and IKK,facilitated the localization of Akt and PHLPP1 to the plasma membrane,
